Assay results as given in the M2OR odorant receptor database.

Columns and labels:
Conditions in all cases: stereoisomer not certain
[1] = target: T1, OR10H4 (Homo sapiens) (UniProt Q8NGA5)
T1 sequence (whole entry): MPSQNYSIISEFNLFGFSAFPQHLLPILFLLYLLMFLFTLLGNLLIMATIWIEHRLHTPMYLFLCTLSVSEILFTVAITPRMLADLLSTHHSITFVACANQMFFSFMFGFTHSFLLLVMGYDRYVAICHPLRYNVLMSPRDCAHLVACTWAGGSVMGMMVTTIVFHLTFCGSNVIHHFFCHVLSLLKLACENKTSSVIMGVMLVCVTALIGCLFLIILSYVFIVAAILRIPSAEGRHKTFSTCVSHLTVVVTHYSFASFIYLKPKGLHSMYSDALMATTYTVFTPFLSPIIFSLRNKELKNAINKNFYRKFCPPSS
In short: (§1)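 Values were gathered from published papers (main text and supplementary material), with extra details requested from the original authors when needed, and checked for typos and inconsistencies. Each receptor–molecule pair is called responsive (active) if the original authors judged the measured signal statistically different from baseline, and non-responsive (inactive) otherwise. Assay methods varied by source, often transient mammalian cell-line luciferase assays. Recorded details include cell line, G-protein, co-transfected protein and tags.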

[2] = target: T2, OR10H5 (Homo sapiens) (UniProt Q8NGA6)
T2 sequence (whole entry): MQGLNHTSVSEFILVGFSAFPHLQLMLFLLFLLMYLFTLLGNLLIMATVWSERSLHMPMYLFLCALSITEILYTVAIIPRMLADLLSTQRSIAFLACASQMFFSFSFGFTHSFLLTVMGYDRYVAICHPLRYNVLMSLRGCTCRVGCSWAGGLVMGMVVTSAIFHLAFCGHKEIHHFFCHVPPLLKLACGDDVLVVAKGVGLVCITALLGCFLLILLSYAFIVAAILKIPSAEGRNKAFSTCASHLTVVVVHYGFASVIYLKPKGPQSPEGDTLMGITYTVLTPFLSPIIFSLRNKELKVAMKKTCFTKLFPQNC
In short: as §1

[3] = target: T3, OR10J1 (Homo sapiens) (UniProt P30954)
T3 sequence (whole entry): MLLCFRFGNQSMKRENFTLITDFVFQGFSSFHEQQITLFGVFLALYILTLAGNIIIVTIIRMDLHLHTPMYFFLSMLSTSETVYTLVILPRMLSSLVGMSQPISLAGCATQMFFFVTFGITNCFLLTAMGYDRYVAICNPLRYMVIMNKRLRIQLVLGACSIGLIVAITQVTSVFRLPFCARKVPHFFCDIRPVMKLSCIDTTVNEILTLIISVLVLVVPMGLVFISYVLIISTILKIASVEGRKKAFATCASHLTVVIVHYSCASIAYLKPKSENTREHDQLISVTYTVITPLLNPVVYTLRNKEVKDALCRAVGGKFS
In short: as §1

[4] = target: T4, OR10J3 (Homo sapiens) (UniProt Q5JRS4)
T4 sequence (whole entry): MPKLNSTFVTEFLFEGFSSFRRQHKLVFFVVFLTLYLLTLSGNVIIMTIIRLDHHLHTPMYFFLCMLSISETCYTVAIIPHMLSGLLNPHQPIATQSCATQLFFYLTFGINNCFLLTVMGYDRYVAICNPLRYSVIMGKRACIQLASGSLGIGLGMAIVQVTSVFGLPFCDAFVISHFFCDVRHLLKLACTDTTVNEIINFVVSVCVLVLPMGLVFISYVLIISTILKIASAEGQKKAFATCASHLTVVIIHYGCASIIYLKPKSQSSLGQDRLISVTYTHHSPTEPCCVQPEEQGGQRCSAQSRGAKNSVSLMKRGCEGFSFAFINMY
In short: as §1

[5] = target: T5, OR10J5 (Homo sapiens) (UniProt Q8NHC4)
T5 sequence (whole entry): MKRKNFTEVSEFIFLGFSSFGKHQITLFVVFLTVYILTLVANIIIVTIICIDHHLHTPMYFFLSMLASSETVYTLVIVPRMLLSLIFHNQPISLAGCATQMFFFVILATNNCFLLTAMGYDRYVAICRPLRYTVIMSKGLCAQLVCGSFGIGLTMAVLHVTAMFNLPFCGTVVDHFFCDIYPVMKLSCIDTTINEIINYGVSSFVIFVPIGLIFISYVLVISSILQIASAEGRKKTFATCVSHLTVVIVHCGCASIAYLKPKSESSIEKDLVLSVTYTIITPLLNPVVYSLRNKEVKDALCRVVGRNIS
In short: as §1

[6] = target: T6, OR10K1 (Homo sapiens) (UniProt Q8NGX5)
T6 sequence (whole entry): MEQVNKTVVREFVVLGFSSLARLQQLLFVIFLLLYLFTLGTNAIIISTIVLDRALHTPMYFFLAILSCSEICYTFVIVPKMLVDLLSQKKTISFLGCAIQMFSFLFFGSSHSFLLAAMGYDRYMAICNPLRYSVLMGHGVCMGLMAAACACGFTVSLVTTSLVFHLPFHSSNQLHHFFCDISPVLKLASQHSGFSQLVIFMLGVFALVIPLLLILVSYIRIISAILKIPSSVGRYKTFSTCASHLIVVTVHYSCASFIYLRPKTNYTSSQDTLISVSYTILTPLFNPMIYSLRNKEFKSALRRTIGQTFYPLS
In short: as §1

[7] = target: T7, OR10P1 (Homo sapiens) (UniProt Q8NGE3)
T7 sequence (whole entry): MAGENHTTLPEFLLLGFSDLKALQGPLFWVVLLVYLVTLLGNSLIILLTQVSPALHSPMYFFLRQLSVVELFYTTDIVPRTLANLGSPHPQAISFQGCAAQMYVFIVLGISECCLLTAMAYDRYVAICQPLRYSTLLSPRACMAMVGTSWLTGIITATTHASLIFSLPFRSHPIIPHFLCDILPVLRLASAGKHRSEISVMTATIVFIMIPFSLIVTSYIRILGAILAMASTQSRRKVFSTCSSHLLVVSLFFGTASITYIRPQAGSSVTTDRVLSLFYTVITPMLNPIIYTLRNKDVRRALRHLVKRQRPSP
In short: as §1

[8] = target: T8, OR10Q1 (Homo sapiens) (UniProt Q8NGQ4)
T8 sequence (whole entry): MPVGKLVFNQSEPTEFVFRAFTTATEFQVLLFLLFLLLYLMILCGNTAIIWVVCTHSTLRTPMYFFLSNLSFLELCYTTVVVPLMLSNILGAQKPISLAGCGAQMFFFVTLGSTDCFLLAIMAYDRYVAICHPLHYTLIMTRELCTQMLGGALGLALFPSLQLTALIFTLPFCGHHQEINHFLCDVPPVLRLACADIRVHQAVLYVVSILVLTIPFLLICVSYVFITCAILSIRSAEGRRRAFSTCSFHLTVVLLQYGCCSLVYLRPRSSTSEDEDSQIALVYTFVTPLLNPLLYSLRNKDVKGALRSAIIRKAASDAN
In short: as §1

[9] = target: T9, OR10K2 (Homo sapiens) (UniProt Q6IF99)
T9 sequence (whole entry): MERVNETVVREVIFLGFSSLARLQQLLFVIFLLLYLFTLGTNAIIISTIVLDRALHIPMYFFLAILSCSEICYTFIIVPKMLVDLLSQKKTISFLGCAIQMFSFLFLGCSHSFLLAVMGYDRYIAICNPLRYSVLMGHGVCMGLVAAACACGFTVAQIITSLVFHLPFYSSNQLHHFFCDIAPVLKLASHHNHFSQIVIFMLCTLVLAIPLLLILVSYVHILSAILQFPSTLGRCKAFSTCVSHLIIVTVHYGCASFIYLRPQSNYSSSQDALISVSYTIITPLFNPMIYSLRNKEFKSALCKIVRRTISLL
In short: as §1

[10] = target: OR10J4 (Homo sapiens) (UniProt P0C629)
Chain of OR10J4 (Homo sapiens) (P0C629 whole entry F198I): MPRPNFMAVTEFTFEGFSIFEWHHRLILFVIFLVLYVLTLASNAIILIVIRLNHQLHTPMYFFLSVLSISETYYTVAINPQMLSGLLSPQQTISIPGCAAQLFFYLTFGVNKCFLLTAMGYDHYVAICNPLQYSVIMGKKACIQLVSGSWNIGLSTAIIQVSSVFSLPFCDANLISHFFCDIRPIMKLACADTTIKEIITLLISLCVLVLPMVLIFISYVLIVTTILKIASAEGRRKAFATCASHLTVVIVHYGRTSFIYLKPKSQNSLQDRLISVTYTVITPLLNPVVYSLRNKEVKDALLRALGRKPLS
In short: as §1

Measured: odorant receptor agonist call

CCCCCCC=CCCC=O
inactive: [1] | [2] | [3] | [4] | [5] | [6] | [7] | [8]

CCCCCCCCCCO
inactive: [5]

C=CCOC(=O)CCCCCC
inactive: [5]

CCCCC(S)C(C)CO (stereo unspecified)
inactive: [1] | [2] | [3] | [4] | [6] | [9] | [7] | [8]
active: [5]

CCCCCCO
inactive: [5]

CCCCCC(S)C(C)CO (stereo unspecified)
inactive: [1] | [2] | [3] | [4] | [5] | [6] | [9] | [7] | [8]

CCCCOC(=O)C(C)OC(=O)CCC (stereo unspecified)
inactive: [5]

CC(=O)c1c(C)c([N+](=O)[O-])c(C(C)(C)C)c([N+](=O)[O-])c1C
inactive: [1] | [2] | [4] | [10] | [5] | [6] | [9] | [7] | [8]

CC1CCCCCCCCCCCCC(=O)C1 (stereo unspecified)
inactive: [1] | [2] | [4] | [10] | [5] | [6] | [9] | [7] | [8]

CC1=C(O)C(=O)C(C)O1 (stereo unspecified)
inactive: [1] | [2] | [3] | [4] | [5] | [6] | [7] | [8]

Cc1cnc(C)c(C)n1
inactive: [1] | [2] | [3] | [4] | [5] | [6] | [7] | [8]

c1ccccc1
inactive: [5]

CCCCCCCCO
inactive: [5]

CC1=C(O)C(=O)OC1C (stereo unspecified)
inactive: [1] | [2] | [3] | [4] | [5] | [6] | [7] | [8]

CC(CO)CS (stereo unspecified)
inactive: [1] | [2] | [3] | [4] | [5] | [6] | [9] | [7] | [8]

C=C(C)C1CCC(C)C(=O)C1 (stereo unspecified)
inactive: [5]

CCCCCC(=O)C(C)C(C)=O (stereo unspecified)
inactive: [1] | [2] | [3] | [4] | [5] | [6] | [9] | [7] | [8]

O=C(c1ccccc1)c1ccccc1
inactive: [5]

CCCCCO
inactive: [5]

CCC(S)C(C)CO (stereo unspecified)
inactive: [1] | [2] | [3] | [4] | [5] | [6] | [9] | [7] | [8]

CC1=NC(C)C(C)S1 (stereo unspecified)
inactive: [1] | [2] | [3] | [4] | [5] | [6] | [7] | [8]

CCCCCCCO
inactive: [5]

CCCC(C)=O
inactive: [5]

CCCC(S)CCOC(C)=O (stereo unspecified)
inactive: [1] | [2] | [3] | [4] | [5] | [6] | [7] | [8]

CCC1OC(=O)C(O)=C1C (stereo unspecified)
inactive: [1] | [2] | [3] | [4] | [5] | [6] | [7] | [8]

CCC(=O)O
inactive: [5]

CCC1OC(C)=C(O)C1=O (stereo unspecified)
inactive: [1] | [2] | [3] | [4] | [5] | [6] | [7] | [8]

CC(C)=CCCC(C)CCO (stereo unspecified)
inactive: [5]

CCCCCCCCS
inactive: [5]
